# Data: publication PMC8945396 (ACS Nano, 2022)
# Experiments:
# [1] = system: soybean leaf epidermal and palisade mesophyll cells; assay: Translocation of TAMRA-labeled CPPs after spraying; assay type: in vivo, Glycine max; settings: cv. Enrei; 30, 90, 150 min post spraying; CLSM, 6 ROIs
# [2] = system: transgenic tomato leaf cells overexpressing GFP; assay: Transfection of Cy3-labeled pBI221/CPP complexes after spraying; assay type: in vivo, Solanum lycopersicum; settings: as Cy3-labeled pBI221/CPP complex, N/P ratio = 2.0; 2 h post spraying; n = 15 ROIs
# [3] = system: Arabidopsis thaliana leaf upper epidermal and palisade mesophyll cells; assay: Cell penetration and translocation of TAMRA-labeled CPPs after spraying; assay type: in vivo; settings: 0.1 μg/mL sprayed; 30, 90, 150 min post spraying; CLSM, n = 8 ROIs
# [4] = system: epidermal cells of tomato leaves; assay: Translocation of TAMRA-labeled CPPs after spraying; assay type: in vivo, Solanum lycopersicum; settings: compared among BP100, dR9, KH9, KAibA; 30, 90, 150 min; 10 ROIs
# Method in brief: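 Tomato (cv. Micro-Tom) grown in soil with vermiculite at 25 °C, 16/8 h light/dark, 80 μmol photons m–2 s–1, 50% RH for 5–8 weeks; plants with 5–6 expanded leaves. Leaves were water-washed and dried 3–4 h, then sprayed with TAMRA-labeled peptides and lidded. Before imaging, leaves were rinsed 5 × 1 mL water. TAMRA fluorescence intensity was read by confocal microscopy, ex/em 555/580 nm.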
substance,measurement,setting,value
(Lys(Aib)Ala)5 [TAMRA-labeled KAibA],translocation efficiency into the palisade mesophyll of soybean leaves,[1],higher translocation efficiency into the palisade mesophyll than the other CPPs
KHKHKHKHKHKHKHKHKHKKLFKKILKYL [KH9-BP100],transfection efficiency of plasmid DNA molecules after spraying,[2],higher transfection efficiency
d-(RRRRRRRRR) [TAMRA-labeled dR9],penetration efficiency into the palisade mesophyll,[3],higher penetration efficiency into the palisade mesophyll than the other CPPs
same,translocation efficiency in epidermal cells of tomato leaves,[4],greatest translocation efficiency
